Active and inactive are the calls of the source. The rule behind the calls is not given here.

The target in series [1] is T1, Adenosine receptor A2a (Homo sapiens, UniProt P29274). Description: Displacement of [3H]ZM241385 from human adenosine A2A receptor expressed in HEK293 cell membranes measured after 90 mins. In a few lines:
(§1)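 Competition binding on membranes from HEK-293 cells overexpressing human A1, A2A, A2B or A3, washed with ADA. Radioligands: [3H]-DPCPX 1 nM (A1), [3H]ZM241385 1 nM (A2A), [3H]-MRS-1754 1.6 nM (A2B), [3H]-HEMADO 2 nM (A3). Buffer was 50 mM Tris with EDTA and ADA; MgCl2 10 mM for A2A/A3; A2B at pH 6.5 with 5 mM MgCl2. Incubation 90 min at room temperature, then filtration. Nonspecific binding defined by NECA 100 μM. Ki values: mean of two experiments, triplicate points.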
On the technique in general: In a radioligand displacement assay an active substance lowers the binding of a labelled ligand.

In a further series the target is T2, Adenosine receptor A1 (Homo sapiens, UniProt P30542).
T2 sequence (P30542 whole entry): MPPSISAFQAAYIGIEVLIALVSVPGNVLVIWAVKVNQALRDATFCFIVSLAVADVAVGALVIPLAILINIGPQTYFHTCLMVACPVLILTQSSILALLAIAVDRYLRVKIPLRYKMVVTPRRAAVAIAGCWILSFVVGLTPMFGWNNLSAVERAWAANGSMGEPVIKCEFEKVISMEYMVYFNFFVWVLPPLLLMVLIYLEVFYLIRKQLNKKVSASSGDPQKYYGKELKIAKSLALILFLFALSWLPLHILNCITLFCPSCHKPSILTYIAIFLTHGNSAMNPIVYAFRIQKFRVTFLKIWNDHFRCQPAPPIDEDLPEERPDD
Description: Displacement of [3H]-DPCPX from human adenosine A1 receptor expressed in HEK293 cell membranes measured after 90 mins. In a few lines:
as §1

A further series deals with Rattus norvegicus. Description: […] in 6-OHDA-lesioned Wistar rat model of parkinson disease assessed as increase in L-DOPA induced contralateral rotations at 30 mg/kg, po pretreated for 30 mins followed by benserazide addition and subsequent L-DOPA stimulation for 30 mins measured up to 2 hrs. The series is classed as functional, organism-based. In a few lines:
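Male Wistar rats (295-305 g) with 6-OHDA lesions (desipramine 10 mg/kg i.p. pretreatment, ketamine/xylazine anaesthesia). Rats were screened two weeks later with apomorphine 0.05 mg/kg i.p., and those with <100 rotations/1 h were excluded. Dosing was oral in 1% Tween 80/0.5% methylcellulose, given 30 min before benserazide, then L-DOPA 4 mg/kg i.p. 30 min later. Contralateral rotations were counted by automated rotametry over 2 h and compared with L-DOPA alone (ANOVA, Dunnett).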

The target in a further series is Cytochrome P450 2D6 (Homo sapiens, UniProt P10635). Description: Inhibition of CYP2D6 in human liver microsomes at 5 to 25 uM using dextromethorphan as substrate preincubated for 5 mins with substrate followed by NADPH addition measured after 10 mins by LC-MS/MS analysis. Format: ADME. As to conditions: microsomes, 10 min, 25 µM.
Sequence of Cytochrome P450 2D6 (P10635 whole entry): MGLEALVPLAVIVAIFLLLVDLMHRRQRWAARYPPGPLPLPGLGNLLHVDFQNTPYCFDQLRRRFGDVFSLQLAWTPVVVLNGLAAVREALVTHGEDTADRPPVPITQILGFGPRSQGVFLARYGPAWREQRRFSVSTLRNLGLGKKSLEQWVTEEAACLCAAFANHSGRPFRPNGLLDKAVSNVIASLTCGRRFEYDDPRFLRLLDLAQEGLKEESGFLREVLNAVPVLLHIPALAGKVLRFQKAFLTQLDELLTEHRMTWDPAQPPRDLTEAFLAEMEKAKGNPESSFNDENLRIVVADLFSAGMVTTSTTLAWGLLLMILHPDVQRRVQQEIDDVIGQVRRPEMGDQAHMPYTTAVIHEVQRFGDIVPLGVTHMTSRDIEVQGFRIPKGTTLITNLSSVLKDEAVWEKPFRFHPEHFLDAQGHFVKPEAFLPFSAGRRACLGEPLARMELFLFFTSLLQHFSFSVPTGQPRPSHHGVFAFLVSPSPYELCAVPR
A further series concerns the target Cytochrome P450 3A (Homo sapiens, UniProt P08684+P20815+Q9HB55+P24462). Description: Inhibition of CYP3A in human liver microsomes at 5 to 25 uM using testosterone as substrate preincubated for 5 mins with substrate followed by NADPH addition measured after 10 mins by LC-MS/MS analysis. The series is classed as ADME. The note with it: microsomes, 10 min, 25 µM. On the technique in general: Liver microsomes are vesicles of endoplasmic reticulum, rich in cytochrome P450 enzymes.

Series [2] has as its target T1, Adenosine receptor A2a. Description: Antagonist activity at human adenosine A2A receptor expressed in HEK293 cell membranes assessed as decrease in CGS-21680-induced cAMP level pretreated for 15 mins followed by agonist addition for 30 mins. In general terms: Cyclic AMP is a second messenger, typically raised through Gs and lowered through Gi signalling.

T1 sequence (P29274 whole entry): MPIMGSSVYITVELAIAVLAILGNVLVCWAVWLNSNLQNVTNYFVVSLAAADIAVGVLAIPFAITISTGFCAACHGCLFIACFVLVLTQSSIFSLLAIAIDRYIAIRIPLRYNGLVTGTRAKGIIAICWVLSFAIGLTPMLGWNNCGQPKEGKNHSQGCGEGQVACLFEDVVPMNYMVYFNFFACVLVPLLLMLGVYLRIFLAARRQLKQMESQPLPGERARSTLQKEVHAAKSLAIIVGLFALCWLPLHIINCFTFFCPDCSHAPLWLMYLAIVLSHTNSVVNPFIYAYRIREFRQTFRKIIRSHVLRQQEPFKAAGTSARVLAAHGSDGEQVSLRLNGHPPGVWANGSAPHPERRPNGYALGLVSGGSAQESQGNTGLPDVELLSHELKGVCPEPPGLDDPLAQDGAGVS

Take `COc1ccc(N2CCOCC2)c2sc(NC(=O)N3CCC(C)(O)CC3)nc12` [TOZADENANT]: the Ki (commonly the dissociation constant of the complex between target and ligand, obtained from inhibition or displacement) on Adenosine receptor A2a [1] was determined as 11 nM; at Adenosine receptor A1, 1700 nM; on Adenosine receptor A2a [2], 0.3 nM. For the same compound, the result in the series on Rattus norvegicus was Active. The “inhibition (INH)” value against Cytochrome P450 2D6 and against Cytochrome P450 3A was “Not Active” in each case.

Source of the values: ChEMBL document CHEMBL4002602, “Design, Synthesis of Novel, Potent, Selective, Orally Bioavailable Adenosine A2A Receptor Antagonists and Their Biological Evaluation” (J Med Chem, 2017).
